Source: ChEMBL document CHEMBL2046339, “Synthesis and evaluation of novel tropane derivatives as potential PET imaging agents for the dopamine transporter” (Bioorg Med Chem Lett, 2012)
pKd, pKi: −log10 of the molar value.

Columns and labels:
[1] = molecular target: T1, Sodium-dependent dopamine transporter (Homo sapiens, UniProt Q01959); assay: Displacement of [125I]IPT from DAT overexpressed in LLC-PK1 cell membrane by competitive binding assay
Heart = assay: Biodistribution in Sprague-Dawley rat heart at 30 uCi, iv measured after 30 mins by gamma counting; format: ADME, organism-based; conditions: in vivo, 0.5 h
In short: (§1)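 Normal male Sprague-Dawley rats (n = 3) received 30 μCi of the 18F tracer iv per rat and were sacrificed at 30 min. Organs removed, weighed and gamma counted. Striatum, hippocampus, cerebellum, cortex and hypothalamus dissected and counted separately. %dose/g calculated against diluted aliquots of the injected dose; mean ± S.D. of 3 rats.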

Brain = assay: Biodistribution in Sprague-Dawley rat brain at 30 uCi, iv measured after 30 mins by gamma counting; format: ADME, organism-based; conditions: in vivo, 0.5 h; in short: as §1
Kidney = assay: Biodistribution in Sprague-Dawley rat kidney at 30 uCi, iv measured after 30 mins by gamma counting; format: ADME, organism-based; conditions: in vivo, 0.5 h; in short: as §1
Nucleic Acid [2] = assay: Ratio of drug uptake in striatum to cerebellum of Sprague-Dawley rat at 30 uCi, iv measured after 30 mins by gamma counting; format: ADME, organism-based; conditions: in vivo, 0.5 h
In short: (§2)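 Male Sprague-Dawley rats (n = 3) received 30 μCi of the 18F tracer iv and were dissected at 30 min. Brain regions gamma counted as %dose/g against injected-dose aliquots. Regional uptake expressed as a ratio to cerebellum uptake.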

Lung = assay: Biodistribution in Sprague-Dawley rat lung at 30 uCi, iv measured after 30 mins by gamma counting; format: ADME, organism-based; conditions: in vivo, 0.5 h; in short: as §1
Hypothalamus = assay: Biodistribution in Sprague-Dawley rat hypothalamus at 30 uCi, iv measured after 30 mins by gamma counting; format: ADME, organism-based; conditions: in vivo, 0.5 h; in short: as §1
Hippocampus = assay: Biodistribution in Sprague-Dawley rat hippocampus at 30 uCi, iv measured after 30 mins by gamma counting; format: ADME, organism-based; conditions: in vivo, 0.5 h; in short: as §1
Striatum = assay: Biodistribution in Sprague-Dawley rat striatum at 30 uCi, iv measured after 30 mins by gamma counting; format: ADME, organism-based; conditions: in vivo, 0.5 h; in short: as §1
Cerebellum = assay: Biodistribution in Sprague-Dawley rat cerebellum at 30 uCi, iv measured after 30 mins by gamma counting; format: ADME, organism-based; conditions: in vivo, 0.5 h; in short: as §1
Cortex = assay: Biodistribution in Sprague-Dawley rat cortex at 30 uCi, iv measured after 30 mins by gamma counting; format: ADME, organism-based; conditions: in vivo, 0.5 h; in short: as §1
Bone = assay: Biodistribution in Sprague-Dawley rat bone at 30 uCi, iv measured after 30 mins by gamma counting; format: ADME, organism-based, Bone element; conditions: in vivo, 0.5 h; in short: as §1
Blood = assay: Biodistribution in Sprague-Dawley rat blood at 30 uCi, iv measured after 30 mins by gamma counting; format: ADME, organism-based; conditions: in vivo, 0.5 h; in short: as §1
Nucleic Acid [3] = assay: Ratio of drug uptake in hippocampus to cerebellum of Sprague-Dawley rat at 30 uCi, iv measured after 30 mins by gamma counting; format: ADME, organism-based; conditions: in vivo, 0.5 h; in short: as §2
Muscle tissue = assay: Biodistribution in Sprague-Dawley rat muscle at 30 uCi, iv measured after 30 mins by gamma counting; format: ADME, organism-based; conditions: in vivo, 0.5 h; in short: as §1
Liver = assay: Biodistribution in Sprague-Dawley rat liver at 30 uCi, iv measured after 30 mins by gamma counting; format: ADME, organism-based; conditions: in vivo, 0.5 h; in short: as §1
[4] = 1-Octanol-sodium phosphate buffer partition coefficient, log P of the compound at pH 7.4 after 4 mins; format: physicochemical
In short: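 Radiolabelled compound added to 3 g 1-octanol and 3 g NaH2PO4 buffer, pH 7.4. Mixture vortexed 1 min and centrifuged 3 min. Octanol layer removed and partition repeated two more times. log P taken from the ratio of counts/mL in octanol vs buffer after the third partition.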

[5] = molecular target: T1, Sodium-dependent dopamine transporter; assay: Binding affinity to DAT

T1 sequence (Q01959 whole entry): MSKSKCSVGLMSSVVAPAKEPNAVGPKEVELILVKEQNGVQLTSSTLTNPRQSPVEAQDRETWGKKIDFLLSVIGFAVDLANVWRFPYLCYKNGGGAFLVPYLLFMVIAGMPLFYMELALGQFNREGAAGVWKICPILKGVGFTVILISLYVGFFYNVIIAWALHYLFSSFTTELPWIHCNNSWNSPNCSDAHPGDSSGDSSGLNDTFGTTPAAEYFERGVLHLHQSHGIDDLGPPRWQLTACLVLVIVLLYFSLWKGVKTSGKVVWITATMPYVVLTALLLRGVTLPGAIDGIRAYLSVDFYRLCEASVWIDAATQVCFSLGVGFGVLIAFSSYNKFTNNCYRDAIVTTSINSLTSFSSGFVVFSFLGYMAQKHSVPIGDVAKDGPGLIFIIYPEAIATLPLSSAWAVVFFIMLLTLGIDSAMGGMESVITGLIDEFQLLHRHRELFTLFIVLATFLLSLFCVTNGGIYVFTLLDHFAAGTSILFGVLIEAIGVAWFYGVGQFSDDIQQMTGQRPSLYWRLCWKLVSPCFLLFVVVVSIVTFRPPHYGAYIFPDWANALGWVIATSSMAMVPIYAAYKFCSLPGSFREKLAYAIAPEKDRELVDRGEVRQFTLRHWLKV

Row | Compound | pKi [1] | Drug uptake (Heart) [% ID/g] | Drug uptake (Brain) [% ID/g] | Drug uptake (Kidney) [% ID/g] | Ratio (Nucleic Acid [2]) | Drug uptake (Lung) [% ID/g] | Drug uptake (Hypothalamus) [% ID/g] | Drug uptake (Hippocampus) [% ID/g] | Drug uptake (Striatum) [% ID/g] | Drug uptake (Cerebellum) [% ID/g] | Drug uptake (Cortex) [% ID/g] | Drug uptake (Bone) [% ID/g] | Drug uptake (Blood) [% ID/g] | Ratio (Nucleic Acid [3]) | Drug uptake (Muscle tissue) [% ID/g] | Drug uptake (Liver) [% ID/g] | logD at 4 min [4] | pKd [5] | pKi [5]
1 | CN(C)C[C@H]1[C@@H](c2ccc(Cl)cc2)C[C@@H]2CC[C@H]1N2CCC[18F] | 7.57 | 0.57 | 0.39 | 2.08 | 1.1 | 5.58 | 0.43 | 0.44 | 0.49 | 0.44 | 0.52 | 1.04 | 0.14 | 0.99 | 0.3 | 0.86 | 1.98 |  | 
2 | CN(CC[18F])C[C@H]1[C@@H](c2ccc(Cl)cc2)C[C@@H]2CC[C@H]1N2C | 8.42 | 0.8 | 0.72 | 3.65 | 1.63 | 5.93 | 0.82 | 0.79 | 1.07 | 0.65 | 0.91 | 0.43 | 0.1 | 1.21 | 0.27 | 3.01 | 1.52 |  | 
3 | COC(=O)[C@H]1[C@@H](c2ccc(Cl)cc2)C[C@@H]2CC[C@H]1N2C/C=C/[125I] |  |  |  |  |  |  |  |  |  |  |  |  |  |  |  |  |  | 8.92 | 
4 | CN(CCOCC[18F])C[C@H]1[C@@H](c2ccc(Cl)cc2)C[C@@H]2CC[C@H]1N2C | 8.33 |  |  |  |  |  |  |  |  |  |  |  |  |  |  |  |  |  | 
5 | Cc1ccc([C@H]2C[C@@H]3CC[C@H]([C@H]2C(=O)OCC[18F])N3C/C=C/I)cc1 |  |  |  |  |  |  |  |  |  |  |  |  |  |  |  |  |  |  | 7.92
6 | CN(C)C(=O)[C@H]1[C@@H](c2ccc(Cl)cc2)C[C@@H]2CC[C@H]1N2CC[18F] | 6.16 |  |  |  |  |  |  |  |  |  |  |  |  |  |  |  | -0.11 |  | 
7 | CN(C)C(=O)[C@H]1[C@@H](c2ccc(Cl)cc2)C[C@@H]2CC[C@H]1N2CCC[18F] | 6.87 |  |  |  |  |  |  |  |  |  |  |  |  |  |  |  | -0.07 |  | 
8 | CN(CCC[18F])C[C@H]1[C@@H](c2ccc(Cl)cc2)C[C@@H]2CC[C@H]1N2C | 8.58 | 1.56 | 0.52 | 4.63 | 0.94 | 11.5 | 0.63 | 0.54 | 0.63 | 0.66 | 0.68 | 0.5 | 0.1 | 0.8 | 0.22 | 2.08 | 1.72 |  | 
9 | CN(C)C[C@H]1[C@@H](c2ccc(Cl)cc2)C[C@@H]2CC[C@H]1N2CC[18F] | 7.74 |  |  |  |  |  |  |  |  |  |  |  |  |  |  |  | 1.88 |  | 
